# STAT3 blocker: reduces IL-6 driven STAT3 reporter signal. AID 862. 190,000 compounds, 0.89% hits. inhibition, % at 5.5 µM. U3A cells, IL-6 STAT3-luciferase reporter, luminescence; host cell line lacks STAT1;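 active means inhibition above the mean inhibition across all screened compounds plus 3 SD, cut at about 44% in these data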;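 further: 0% = DMSO only wells and 100% = 100 µM nifuroxazide control wells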
# APP 5'UTR act: APP 5'UTR luciferase reporter activation. SH-SY5Y APP 5'UTR luciferase reporter, luminescence; zero percent = DMSO vehicle wells. activation, % at 2 µM. 190,000 compounds, 1% hits;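 active means activation above a set limit, based on mean plus 3 SD of controls, cut at about 140% in these data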
# STAT3 activator: activators of IL-6 induced STAT3 signaling; U3A cells, IL-6 STAT3-luciferase reporter, luminescence; 100% = signal with IL-6 EC80 alone; activation (% of control), % at 5.6 µM; 190,000 compounds, 0.91% hits; AID 871;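 active means activation above the screen-wide mean of compound activation plus 3 SD, cut at about 130% in these data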;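 further: 0% = background luminescence of wells with medium and substrate only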
#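 Material: STAT1-lacking human U3A cells, STAT3 luciferase reporter | Benchmarks: IL-6-only wells as 100% reference | Probe or stimulus: IL-6 (33 ng/mL) | Timing: Compound 1 h, then IL-6 6 h at 37 °C | Detection: Luminescence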
# STAT1 inh: inhibitors of IFN-gamma induced STAT1 signaling. inhibition, % at 5.5 µM. AID 920. NIH 3T3 STAT1-luciferase reporter, luminescence. 200,000 compounds, 0.35% hits;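 active means inhibition above a set limit, the mean inhibition across all tested compounds plus 3 SD, cut at about 34% in these data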;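 further: 0% = IFN-gamma with DMSO and 100% = IFN-gamma with 300 µM nifuroxazide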
# NF-kB neuron act: raises NF-kB expression in human neuronal cells; NF-kB reporter expression; active compounds read high; 190,000 compounds, 1.6% hits; fold change at 12.5 µM; in the data active means fold change above about 3.3
# STAT1 activator: increases IFN-gamma driven STAT1 reporter signal | NIH 3T3 STAT1-luciferase reporter, luminescence; 100% = IFN-gamma alone, no compound | activation (% of control), % at 5.5 µM | 200,000 compounds, 2.6% hits;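 active means activation above the screen-wide mean activation plus 3 SD, cut at about 130% in these data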;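 further: raw ratio to IFN-gamma control signal so 100% means no change and 0% no light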
# An asterisk follows results filed as active; x = no result given. A selection: hits, their analogues and other compounds. The true share with any hit is near 4.9%.
SMILES,STAT3 blocker,APP 5'UTR act,STAT3 activator,STAT1 inh,NF-kB neuron act,STAT1 activator
COc1ccccc1-c1noc(-c2cccs2)n1,-19,101,119,-33,3.8*,130*
CCOC(=O)NC(=O)CSc1nc(C)cc(C)c1C#N,28,113,80,-26,3.4*,122
CCCCNC(=O)N1CCN(Cc2cccc(F)c2)CC1,10,4,95,-8,1.2,106
N#CCC(=O)c1ccccc1Oc1ccc(Cl)cc1,5,-5,102,-7,1,106
O=C(Cn1nnc2ccccc21)NNC(=S)NC1CCCCC1,7,-22,99,-7,1.1,105
O=C(Nc1ccc(Cl)cc1)c1ccc(Br)cc1F,-2,150*,101,-43,7.8*,140*
NC(=O)c1ccccc1NC(=S)NC(=O)c1ccc(Br)o1,-4,-15,107,-29,1.7,126
O=C(N[C@@H](Cc1ccccc1)C(=O)OCc1ccccc1)c1nc[nH]c1C(=O)NCc1ccccc1,x,-3,x,4,0.73,97
Cc1ccc2c(c1)NC(=O)CC(c1ccccc1)=N2,7,12,97,-29,2,126
c1ccc(-c2cn3nc(-c4ccccc4)c(-c4ccccc4)nc3n2)cc1,20,10,93,-5,1.2,104
CCOC(=O)/C(=C\c1ccccc1)C(=O)c1cc(C(C)=O)c(Nc2ccccc2)s1,11,-11,96,23,9.7*,79
Nc1ccccc1SCc1cn2cccnc2n1,3,17,105,-8,1.1,107
O=C(NC(=S)Nc1cc(-c2nc3ccccc3[nH]2)ccc1Cl)c1ccc2c(c1)OCO2,-9,-7,113,-49,2.2,144*
Oc1ccc(Cl)cc1-c1cc(-c2ccco2)[nH]n1,-39,-12,134*,-12,1.6,111
CCSc1nnc(Nc2ccc(C)cc2)s1,2,70,103,-47,3.4*,143*
CCN(CC)C(=O)Oc1ccc2c(=O)c(-c3ccc(OC)cc3)coc2c1,16,74,88,-47,1.8,144*
Cc1ccc(C(=O)Nc2nc(=O)n(C(=O)c3ccccc3Cl)s2)cc1,-19,25,122,-44,1.2,141*
CCOc1ccccc1N1CC(O)=C(c2nc3ccccc3s2)C1=N,4,-92,98,-15,0.47,118
Brc1ccc(C2=NC(Cc3ccccc3)CO2)cc1 (stereo not drawn),-9,62,105,-20,3.3*,118
O=C(Nc1ccc2nsnc2c1)NC1CCCCC1,-8,92,107,-34,3.8*,131*
CCc1nc(SCCO)c2oc3ccccc3c2n1,13,17,95,-13,1.2,112
C/C(=N\NC(=O)c1nn(C)c(C)c1Br)c1ccc(NC(=O)c2ccc(C)s2)cc1,5,120,99,-38,1.3,133*
COc1ccc(N/C(C)=C/C(=O)c2ccccc2)cc1,4,23,100,-21,3.4*,118
CC(=O)Nc1cc(C(=O)OCC(=O)c2ccccc2)ccc1C,5,50,98,-41,1.2,136*
O=c1c2ccccc2nc2sc3ccccc3n12,-23,1,123,-45,3.2,141*
SMILES,STAT3 blocker,APP 5'UTR act,STAT3 activator,STAT1 inh,NF-kB neuron act,STAT1 activator
Cc1c(C(=O)/C=C/c2cccs2)oc2ccc(F)cc12,-51,-9,151*,2,2.6,98
COc1ccccc1OC(C)C(=O)Nc1nc(-c2ccc(S(=O)(=O)N3CCOCC3)cc2)cs1 (stereo not drawn),-6,-10,108,5,0.87,95
N=C(N)N1CCN(Cc2ccccc2)CC1,10,-14,101,0,1.1,99
CCOC(=O)c1[nH]c2ccccc2c1NC(=O)c1ccco1,7,2,99,-5,0.76,105
COc1ccc(C(=O)OCC(=O)N2CCCC2=O)c(OC)c1,0,3,104,-45,1.1,139*
O=C(CSc1nccc(=O)[nH]1)c1ccccc1Br,-1,13,105,-5,1.3,104
N=C1C(c2nc3ccccc3s2)=C(O)CN1Cc1ccccc1,-33,23,130,-33,1.3,131*
COc1ccc([N+](=O)[O-])cc1NC(=O)Nc1ccccc1,17,-20,87,10,1.3,91
Cc1cc(C(=O)CSc2nc3ccccc3c(=O)n2C)c(C)n1CC1CCCO1 (stereo not drawn),82*,-17,32,38*,0.58,64
Cc1ccc(NC(=O)Nc2ccc(F)cc2)nc1,7,35,97,-48,2.1,136*

# Screening data: PubChem, several laboratories
